The source of these data is ChEMBL document CHEMBL1150942, “Anti-AIDS agents. 30. Anti-HIV activity of oleanolic acid, pomolic acid, and structurally related triterpenoids” (J Nat Prod, 1998).

A short description of data set [1]: Therapeutic index, ratio of IC50 for human H9 cells to EC50 for HIV1 3B. The format is cell-based. As to conditions: for selectivity ratio: H9 cells (cytotoxicity IC50) and HIV-1 3B (antiviral EC50); call rule not given here. The method in brief: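 TI calculated as IC50 (Coulter counts of mock-infected cells after 4 days) divided by EC50 (day-4 supernatant p24 ELISA of infected cells). Both were read from the same 4-day plates.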

For another data set, the system named is H9 cells (Homo sapiens). In words: Cytotoxicity against human H9 cells after 4 days.
The test system of data set [2] is Human immunodeficiency virus 1. The experiment in a line: Inhibition of HIV-1 replication in acutely infected human H9 cells after 4 days. To be noted: H9, 96 h.
The subject of data set [3] is Human immunodeficiency virus 1. The experiment in a line: Antiviral activity against HIV1 in human H9 cells after 4 days. To be noted: h9, 96 h.
The mark [4] stands for this setting: Homo sapiens, H9, 96 h, read-out: IC50.

The structures appear in SMILES notation. Values after ≈ are worked out from the molar mass of the structure shown.

As a reminder, the IC50 is the midpoint of a concentration-inhibition curve. In general, EC50 refers to the midpoint of the concentration-response curve. Low values mean a more potent agent, high ones a less potent agent. In the case of `C[C@H]1[C@H](C)CC[C@]2(C(=O)O)CC[C@]3(C)C(=CC[C@@H]4[C@@]5(C)C[C@@H](O)[C@H](O)C(C)(C)[C@@H]5CC[C@]43C)[C@H]12` [COROSOLIC ACID], the selectivity ratio in data set [1] was found to be 2. The IC50 in the data set with H9 cells (Homo sapiens) (setting [4]) turned out to be 8 µg/mL (≈ 16.9 µM). The midpoint of the response in data set [2], the EC50, lay at 4 µg/mL (≈ 8.46 µM).

For `CC1(C)CC[C@]2(C(=O)O)CC[C@]3(C)C(=CC[C@@H]4[C@@]5(C)CC[C@H](OC(=O)CC6(CC(=O)O)CCCC6)C(C)(C)[C@@H]5CC[C@]43C)[C@@H]2C1`, in data set [1], the selectivity ratio was determined as 3.9. In addition, in the data set with H9 cells (Homo sapiens) (setting [4]), the half-maximal inhibitory concentration (IC50) was 4.7 µg/mL (≈ 7.52 µM).

As for `CC1(C)CC[C@]2(C(=O)O)CC[C@]3(C)C(=CC[C@@H]4[C@@]5(C)CC[C@H](OC(=O)CCC(=O)O)C(C)(C)[C@@H]5CC[C@]43C)[C@@H]2C1` [OLEANOLIC ACID 3-O-SUCCINATE], the selectivity ratio in data set [1] was determined as 1.1. For the same compound, the IC50 in the data set on H9 cells (Homo sapiens) (setting [4]) is 6.5 µg/mL (≈ 11.7 µM). In data set [2], this compound displayed a half-maximal effective concentration (EC50) of 6.1 µg/mL (≈ 11 µM).

Take `C[C@@H]1CC[C@]2(C(=O)O)CC[C@]3(C)C(=CC[C@@H]4[C@@]5(C)C[C@@H](O)[C@@H](O)C(C)(C)[C@@H]5CC[C@]43C)[C@@H]2[C@]1(C)O` [EUSCAPHIC ACID]: in the data set with H9 cells (Homo sapiens) (setting [4]), the IC50 turned out to be 37.5 µg/mL (≈ 76.7 µM). Also, the Activity entry in data set [3] was “Not Active”.

For `C[C@@H]1CC[C@]2(C(=O)O)CC[C@]3(C)C(=CC[C@@H]4[C@@]5(C)CC(=O)[C@H](O)C(C)(C)[C@@H]5CC[C@]43C)[C@@H]2[C@]1(C)O`, the selectivity ratio in data set [1] is 2. For the same compound, in the data set with H9 cells (Homo sapiens) (setting [4]), the half-inhibitory concentration (IC50) came out at 40 µg/mL (≈ 82.2 µM). For the same compound, it took 20 µg/mL (≈ 41.1 µM) to reach a half-maximal effect in data set [2] (EC50).

`C[C@@H]1CC[C@]2(C(=O)O)CC[C@]3(C)C(=CC[C@@H]4[C@@]5(C)[C@H](O)[C@@H](O)[C@@H](O)C(C)(C)[C@@H]5CC[C@]43C)[C@@H]2[C@]1(C)O`: the selectivity ratio in data set [1] is above 2.9. In addition, the IC50 with H9 cells (Homo sapiens) (setting [4]) was above 100 µg/mL. The compound also had an EC50 in data set [2] of 35 µg/mL (≈ 69.3 µM).

On to `CC1(C)CC[C@]2(C(=O)O)CC[C@]3(C)C(=CC[C@@H]4[C@@]5(C)CC[C@H](OC(=O)CCCC(=O)O)C(C)(C)[C@@H]5CC[C@]43C)[C@@H]2C1`, for which the selectivity ratio in data set [1] is 2.1. The IC50 in the data set with H9 cells (Homo sapiens) (setting [4]) turned out to be 14.6 µg/mL (≈ 25.6 µM).

As for `CC1(C)CC[C@]2(C(=O)O)CC[C@]3(C)C(=CC[C@@H]4[C@@]5(C)CCC(=O)C(C)(C)[C@@H]5CC[C@]43C)[C@@H]2C1` [OLEANONIC ACID], the selectivity ratio in data set [1] amounted to 7.3. Also, in the data set with H9 cells (Homo sapiens) (setting [4]), the half-inhibitory concentration (IC50) was 0.8 µg/mL (≈ 1.76 µM). Also, the half-maximal effective concentration (EC50) in data set [2] amounted to 0.11 µg/mL (≈ 0.242 µM).

On to `C[C@@H]1CC[C@]2(C(=O)O)CC[C@]3(C)C(=CC[C@@H]4[C@@]5(C)C[C@@H](O)[C@H](O)C(C)(C)[C@@H]5CC[C@]43C)[C@@H]2[C@]1(C)O` [TOMENTIC ACID], for which the IC50 in the data set with H9 cells (Homo sapiens) (setting [4]) was found to be 15 µg/mL (≈ 30.7 µM). In addition, the Activity result in data set [3] is “Not Active”.

As to `CC1(C)CC[C@]2(C(=O)O)CC[C@]3(C)C(=CC[C@@H]4[C@@]5(C)CC[C@H](O)C(C)(C)[C@@H]5CC[C@]43C)[C@@H]2C1` [OLEANOLIC_ACID], the IC50 in the data set with H9 cells (Homo sapiens) (setting [4]) came out at 21.8 µg/mL (≈ 47.7 µM).

`CC1(C)CC[C@]2(C(=O)O)CC[C@]3(C)C(=CC[C@@H]4[C@@]5(C)CC[C@H](OC(=O)COCC(=O)O)C(C)(C)[C@@H]5CC[C@]43C)[C@@H]2C1`: the concentration for half-maximal inhibition (IC50) with H9 cells (Homo sapiens) (setting [4]) is 22.1 µg/mL (≈ 38.6 µM). Moreover, in data set [3], the Activity result is on record as “Not Active”.

`C[C@@H]1CC[C@]2(C(=O)O)CC[C@]3(C)C(=CC[C@@H]4[C@@]5(C)[C@H](O)C(=O)[C@H](O)C(C)(C)[C@@H]5CC[C@]43C)[C@@H]2[C@]1(C)O`: the IC50 with H9 cells (Homo sapiens) (setting [4]) was found to be 40 µg/mL (≈ 79.6 µM). For the same compound, the Activity result in data set [3] is given as “Not Active”.

For `C[C@H]1[C@H](C)CC[C@]2(C(=O)O)CC[C@]3(C)C(=CC[C@@H]4[C@@]5(C)CC[C@H](O)C(C)(C)[C@@H]5CC[C@]43C)[C@H]12` [URSOLIC ACID], the selectivity ratio in data set [1] was 3.3. The IC50 with H9 cells (Homo sapiens) (setting [4]) came to 6.5 µg/mL (≈ 14.2 µM). In data set [2], this compound displayed a concentration for a half-maximal effect (EC50) of 2 µg/mL (≈ 4.38 µM).

With `C[C@@H]1CC[C@]2(C(=O)O)CC[C@]3(C)C(=CC[C@@H]4[C@@]5(C)[C@H](O)[C@H](O)[C@H](O)C(C)(C)[C@@H]5CC[C@]43C)[C@@H]2[C@]1(C)O`, the IC50 in the data set with H9 cells (Homo sapiens) (setting [4]) is above 20 µg/mL. Further, the Activity result in data set [3] is “Not Active”.

Consider `C[C@@H]1CC[C@]2(C(=O)O)CC[C@]3(C)C(=CC[C@@H]4[C@@]5(C)CC[C@H](O)C(C)(C)[C@@H]5CC[C@]43C)[C@@H]2[C@]1(C)O` [POMOLIC ACID], for which the selectivity ratio in data set [1] is 16.6. In the data set with H9 cells (Homo sapiens) (setting [4]), the concentration for half-maximal inhibition (IC50) amounted to 23.3 µg/mL (≈ 49.3 µM). In addition, the 50% effective concentration (EC50) in data set [2] came out at 1.4 µg/mL (≈ 2.96 µM).

On to `C=C(C)[C@@H]1CC[C@]2(C(=O)O)CC[C@]3(C)[C@H](CC[C@@H]4[C@@]5(C)C[C@@H](O)[C@H](O)C(C)(C)[C@@H]5CC[C@]43C)[C@@H]12` [ALPHITOLIC ACID], for which the selectivity ratio in data set [1] stood at 0.25. In the data set with H9 cells (Homo sapiens) (setting [4]), the concentration for half-maximal inhibition (IC50) turned out to be 4 µg/mL (≈ 8.46 µM). In data set [2], this compound gave a half-maximal effective concentration (EC50) of 20 µg/mL (≈ 42.3 µM).

Regarding `CC1(C)CC[C@]2(C(=O)O)CC[C@]3(C)C(=CC[C@@H]4[C@@]5(C)CC[C@H](OC(=O)CC(C)(C)C(=O)O)C(C)(C)[C@@H]5CC[C@]43C)[C@@H]2C1`, the selectivity ratio in data set [1] is 22400. In the data set on H9 cells (Homo sapiens) (setting [4]), the concentration for half-maximal inhibition (IC50) worked out at 11.2 µg/mL (≈ 19.2 µM).

With `CC(C)(CC(=O)O)CC(=O)O[C@H]1CC[C@]2(C)[C@H]3CC=C4[C@@H]5CC(C)(C)CC[C@]5(C(=O)O)CC[C@@]4(C)[C@]3(C)CC[C@H]2C1(C)C`, the selectivity ratio in data set [1] is 9.3. Further, in the data set with H9 cells (Homo sapiens) (setting [4]), the IC50 is 14.2 µg/mL (≈ 23.7 µM).

For the compound `CC[C@@](C)(CC(=O)O)CC(=O)O[C@H]1CC[C@]2(C)[C@H]3CC=C4[C@@H]5CC(C)(C)CC[C@]5(C(=O)O)CC[C@@]4(C)[C@]3(C)CC[C@H]2C1(C)C`, in data set [1], the selectivity ratio was 4.1. Also, the IC50 in the data set with H9 cells (Homo sapiens) (setting [4]) stood at 4.4 µg/mL (≈ 7.18 µM). Also, the concentration for a half-maximal effect (EC50) in data set [2] was found to be 1.1 µg/mL (≈ 1.79 µM).

With `CC1(C)CC[C@]2(C(=O)O)CC[C@]3(C)C(=CC[C@@H]4[C@@]5(C)CC[C@H](OC(=O)C(C)(C)CC(=O)O)C(C)(C)[C@@H]5CC[C@]43C)[C@@H]2C1`, the IC50 with H9 cells (Homo sapiens) (setting [4]) stood at 9.7 µg/mL (≈ 16.6 µM). Further, the Activity entry in data set [3] was “Not Active”.

As to `CC1(C)CC[C@]2(C(=O)O)CC[C@]3(C)C(=CC[C@@H]4[C@@]5(C)C[C@@H](O)[C@H](O)[C@@](C)(CO)[C@@H]5CC[C@]43C)[C@@H]2C1` (stereo in doubt; 3) [ARJUNOLIC ACID], the IC50 in the data set on H9 cells (Homo sapiens) (h9) was 36 µg/mL (≈ 73.7 µM). Moreover, the EC50 in data set [2] came out at 15 µg/mL (≈ 30.7 µM).

With `CC1(C)CC[C@]2(C(=O)[O-])CC[C@]3(C)C(=CC[C@@H]4[C@@]5(C)CC[C@H](O)C(C)(C)[C@@H]5CC[C@]43C)[C@@H]2C1.[K+]`, in data set [1] (h9), the “Ratio IC50/EC50” value came to 68.6. Also, the half-inhibitory concentration (IC50) in the data set with H9 cells (Homo sapiens) (setting [4]) is 34.3 µg/mL. In data set [2], this compound came in with an EC50 of 0.5 µg/mL.

Consider `CC1(C)CC[C@]2(C(=O)O)CC[C@]3(CO)C(=CC[C@@H]4[C@@]5(C)CC[C@H](O)C(C)(C)[C@@H]5CC[C@]43C)[C@@H]2C1`, for which, in data set [1], the selectivity ratio worked out at 5.7. Moreover, the IC50 in the data set with H9 cells (Homo sapiens) (setting [4]) was 25 µg/mL (≈ 52.9 µM). In data set [2], this compound came in with a 50% effective concentration (EC50) of 4.4 µg/mL (≈ 9.31 µM).

Regarding `C[C@@H](CC(=O)O)CC(=O)O[C@H]1CC[C@]2(C)[C@H]3CC=C4[C@@H]5CC(C)(C)CC[C@]5(C(=O)O)CC[C@@]4(C)[C@]3(C)CC[C@H]2C1(C)C`, the selectivity ratio in data set [1] turned out to be 3.3. For the same compound, the half-inhibitory concentration (IC50) in the data set with H9 cells (Homo sapiens) (setting [4]) was found to be 27.5 µg/mL (≈ 47 µM). The EC50 in data set [2] was determined as 8.3 µg/mL (≈ 14.2 µM).

As to `C[C@H]1[C@H](C)CC[C@]2(C(=O)O)CC[C@]3(C)C(=CC[C@@H]4[C@@]5(C)C[C@@H](O)[C@H](O)[C@@](C)(CO)[C@@H]5CC[C@]43C)[C@H]12` [ASIATIC ACID], the IC50 with H9 cells (Homo sapiens) (setting [4]) turned out to be 9 µg/mL (≈ 18.4 µM). For the same compound, in data set [3], the Activity result is “Not Active”.

As to `CC1(C)CC[C@]2(C(=O)O)CC[C@]3(C)C(=CC[C@@H]4[C@@]5(C)C[C@@H](O)[C@H](O)[C@@](C)(CO)[C@@H]5CC[C@]43C)[C@@H]2C1` (stereo in doubt; 2) [ARJUNOLIC ACID], in the data set on H9 cells (Homo sapiens) (h9), the half-inhibitory concentration (IC50) amounted to 8 µg/mL (≈ 16.4 µM).
